Source: article PMC7839511 (Antiviral Research, 2021)

What was measured:
Type in all cases: biochemical
[1] = target: Human Cathepsin L (Homo sapiens, UniProt P07711); assay: Human cathepsin L assay; details: FRET Cathepsin L IC50, 10 pM human cathepsin L, 2 μM Z-FR-AMC, pH 5.5
Procedure, shortened: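 Human enzyme, 10 pM final, preincubated 30 min with test compound at ambient temperature in 20 mM sodium acetate, 1 mM EDTA, 0.005% Brij-35, 5 mM DTT, pH5.5. Started with 2 μM Z-FR-AMC (final). Fluorescence (355/460 excitation/emission) read at 2-min intervals over 30 min. IC50 from four-parameter curve fit.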

[2] = target: rhinovirus HRV3C protease (Human rhinovirus 14, UniProt P03303); assay: 3CLpro and HRV3C duplex SAMDI-MS assay, HRV3C readout
Sequence of rhinovirus HRV3C protease (P03303 1538-1719 limits assumed): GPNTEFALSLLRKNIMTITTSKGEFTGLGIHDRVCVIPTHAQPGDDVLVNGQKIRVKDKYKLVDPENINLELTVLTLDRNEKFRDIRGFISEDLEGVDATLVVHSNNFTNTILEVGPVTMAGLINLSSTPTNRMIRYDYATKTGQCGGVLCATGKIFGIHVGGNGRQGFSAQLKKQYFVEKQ
Procedure, shortened: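 Enzymes preincubated 30 min with test compound. Biotinylated cognate peptides added (10 µM each, final). Reaction ran 30 min, then formic acid quench and bicarbonate neutralisation. Captured on SAMDI chips for 1 h; product conversion AUCprod/(AUCInt Stnd + AUCprod).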

[3] = target: SARS-CoV-2 3CLpro (Severe acute respiratory syndrome coronavirus 2, UniProt P0DTD1); details: duplex SAMDI-MS assay

Sequence of Human Cathepsin L (P07711 114-333): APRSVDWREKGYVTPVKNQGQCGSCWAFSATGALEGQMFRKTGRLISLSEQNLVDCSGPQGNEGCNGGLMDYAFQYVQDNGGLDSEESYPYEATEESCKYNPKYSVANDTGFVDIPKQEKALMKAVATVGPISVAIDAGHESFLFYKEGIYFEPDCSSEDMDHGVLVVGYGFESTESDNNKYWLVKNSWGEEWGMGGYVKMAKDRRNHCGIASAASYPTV

SMILES	IC50 [1] [nM]	IC50 [2] [nM]	inhibition of 3CLpro (in words) [3]
CC(C)(C)NC(=O)N[C@H](C(=O)N1C[C@H]2[C@@H]([C@H]1C(=O)NC(CC1CCC1)C(=O)C(N)=O)C2(C)C)C(C)(C)C (some centres unmarked) [Boceprevir]	2300	> 100000	
CCOC(=O)/C=C/[C@H](C[C@@H]1CCNC1=O)NC(=O)[C@@H](CC(=O)[C@@H](NC(=O)c1cc(C)on1)C(C)C)Cc1ccc(F)cc1 [Rupintrivir]	4400	1.04	no observed inhibition
